Measured values from publication PMC7275135 (Applied Microbiology and Biotechnology, 2020).
Where a SMILES comes first, the peptide text is derived from it.

Assays:
[1] = tested on: S. epidermidis ATCC 12228; assay: MIC, microtiter plate assay; format: cell-based, Staphylococcus epidermidis; conditions: triplicate
Gram-positive bacteria = assay: MIC range over the Gram-positive strains; format: cell-based; conditions: S. aureus CVCC 546, S. epidermidis ATCC 12228, S. pneumoniae CVCC 2350, S. suis CVCC 3928
MEECs = assay: Cytotoxicity, MTT assay; format: cell-based, mouse; conditions: 256 μg/mL, n = 4
S. aureus CVCC 546 [2] = assay: Membrane depolarization, Rhodamine 123 flow cytometry; format: cell-based, Staphylococcus aureus; conditions: 2 h, 10^8 CFU/mL
[3] = tested on: intracellular S. aureus CVCC 546; assay: Intracellular antimicrobial activity in MEECs; format: cell-based, Staphylococcus aureus; conditions: 24 h treatment, dose-dependent, colony counting
Outline: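 MEECs in antibiotic-free DMEM, seeded at 2.5 × 10^5 cells/mL and grown 24 h, then infected with an equal volume of S. aureus CVCC 546 (2.5 × 10^7 CFU/mL) for 0.5 h. Extracellular bacteria killed with lysostaphin 50 μg/mL for 1 h, then PBS wash.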

[4] = tested on: LTA-induced cytokines from RAW 264.7; assay: LTA neutralization, cytokine ELISA; format: cell-based, mouse; conditions: RAW 264.7, LTA-stimulated, 25-μg/mL
S. aureus CVCC 546 [5] = assay: S. aureus-induced endometritis model of mice; format: in vivo, mouse; conditions: 10-mg/kg

SMILES	MICs [1] [µM]	MICs (range over strains) (Gram-positive bacteria)	cell viability toward MEECs (MEECs) [%]	Rh 123 fluorescence intensity increased by (S. aureus CVCC 546 [2]; 1 × MIC) [%]	Rh 123 fluorescence intensity increased by (S. aureus CVCC 546 [2]; 2 × MIC) [%]	killing of S. aureus CVCC 546 in MEEC cells [3]	IL-10 increased by [4] [%]	histopathology of uteri (H&E) (S. aureus CVCC 546 [5])
CC[C@H](C)[C@@H]1NC(=O)[C@@H]2CSSC[C@@H](C(=O)N[C@@H](CCCNC(=N)N)C(=O)N[C@@H](CCCCN)C(=O)O)NC(=O)[C@H](CC(N)=O)NC(=O)[C@@H]3CSSC[C@H](NC(=O)[C@H](C)NC(=O)[C@H](C)NC(=O)[C@H](Cc4c[nH]cn4)NC(=O)CNC(=O)[C@H](C(C)C)NC(=O)[C@H](CCCCN)NC(=O)[C@H](Cc4ccccc4)NC(=O)[C@@H]4CCCN4C(=O)[C@H](CO)NC(=O)[C@H](CC(C)C)NC(=O)[C@H](CC(C)C)NC(=O)[C@H](CC(=O)O)NC(=O)[C@@H](NC(=O)[C@@H](NC(=O)[C@H](C)N)[C@@H](C)O)CSSC[C@H](NC(=O)[C@H](Cc4c[nH]c5ccccc45)NC(=O)CNC(=O)CNC(=O)[C@H](CCCNC(=N)N)NC(=O)[C@H](CCCCN)NC(=O)CNC(=O)[C@H](CCCNC(=N)N)NC(=O)[C@H](C)NC1=O)C(=O)N[C@@H](CC(=O)O)C(=O)N[C@@H](CCCCN)C(=O)N[C@@H](CCCNC(=N)N)C(=O)N[C@@H](C)C(=O)N[C@@H](C(C)C)C(=O)N3)C(=O)N[C@@H](C)C(=O)N[C@@H](C)C(=O)N[C@@H](Cc1c[nH]cn1)C(=O)N2 [DLP4] (HELM PEPTIDE1{A.T.C.D.L.L.S.P.F.K.V.G.H.A.A.C.A.A.H.C.I.A.R.G.K.R.G.G.W.C.D.K.R.A.V.C.N.C.R.K}$PEPTIDE1,PEPTIDE1,3:R3-30:R3|PEPTIDE1,PEPTIDE1,16:R3-36:R3|PEPTIDE1,PEPTIDE1,20:R3-38:R3$$$V2.0; N-terminus assumed)	14.99	3.75~14.99 μM	74.14	–	–	–	–	–
CN[C@H](CC(C)C)C(=O)N[C@H]1C(=O)N[C@@H](CC(N)=O)C(=O)N[C@H]2C(=O)N[C@H]3C(=O)N[C@H](C(=O)N[C@H](C(=O)O)c4cc(O)cc(O)c4-c4cc3ccc4O)[C@H](O)c3ccc(c(Cl)c3)Oc3cc2cc(c3O[C@@H]2O[C@H](CO)[C@@H](O)[C@H](O)[C@H]2O[C@H]2C[C@](C)(N)[C@H](O)[C@H](C)O2)Oc2ccc(cc2Cl)[C@H]1O [vancomycin]	–	–	90.15	23.1	26.6	over 99%	81.26	Only a small amount of scattered inflammatory cells were observed in part of uterus
